# Screening data deposited in PubChem by several laboratories.
# T cruzi inh: blocks replication of Trypanosoma cruzi. T. cruzi beta-gal in NIH3T3, luminescence, 90 h. inhibition, % (no concentration beside the values). 300,000 tested, 1.4% active;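 active = mean inhibition across valid replicates above about 55%, limit read from the data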;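 also: signal also drops with host cell toxicity which is not excluded here; 0% = plate median of DMSO wells and 100% = zero luminescence signal; higher percent means less beta-gal luminescence so fewer parasites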
#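 System – NIH/3T3 host cells with β-galactosidase reporter T. cruzi · Doses – single 50 nL compound addition per well in DMSO · Reagent – 5000 T. cruzi trypomastigotes/well · Medium – Low-serum DMEM with 2% FBS · Timing – ≥90 h infection period, 3 h prior cell attachment · Evaluation – parasite load inhibition, % · Technique – GalScreen luminescence, 60 min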
# Redox H2O2 prof: compounds producing H2O2 with reducing agent – biochemical, NIH compound library profiling, artefact control for MLSCN library redox annotation, primary screen; DTT-dependent redox cycling H2O2, phenol red/HRP absorbance; 100% = 100 µM peroxide control, 0% = buffer; activation, % at 10 µM; 200,000 tested, 0.03% active; AID 878;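 active = activation of at least 50% relative to the plate's high and low controls in the primary single-dose screen; inactive = activation below 50%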;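 also: compound incubated with DTT at 0.8 mM final as the reducing agent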
# MPTP block: blocks calcium-induced mitochondrial swelling. inhibition, % at 10 µM. 360,000 tested, 1.4% active. isolated mouse mitochondria, Ca2+ swelling absorbance, 30 min. AID 602449;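 active = inhibition of 50% or more, scaled per plate between neutral and stimulator controls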;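 also: 0% = DMSO wells given calcium and 100% = 1 mM EGTA wells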
# L major viab: inhibitors of Leishmania major promastigote growth. Leishmania major promastigotes, resazurin fluorescence viability. inhibition, % at 10 µM. 200,000 tested, 9% active. AID 1063; in the data active = inhibition above about 50%;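 also: promastigotes grown with compound for 44 hours at 28 °C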
# Lipid droplet: modulators of hepatic lipid droplet formation; inhibition, % at 6.5 µM; AML12 mouse hepatocytes, oleate lipid droplets, BODIPY imaging; 240,000 tested, 0.4% active;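 active = lipid droplet intensity inhibited by at least 50%, with more than 500 cells counted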
#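 System: AML12 hepatocytes (mouse). Probe or stimulus: oleic acid at 100 µM to induce lipid droplet formation. Times: overnight treatment with compound plus oleate. Detection: Image-based BODIPY and DAPI two-channel analysis. Evaluation: percent inhibition of filter-corrected integrated lipid droplet intensity per well.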
# * hit, by the source's call; · = not tested or not shown. Only a selection was taken, and hits are over-represented in it overall.
SMILES,T cruzi inh,Redox H2O2 prof,MPTP block,L major viab,Lipid droplet
O=C(c1cnn2c(C(F)(F)F)cc(-c3ccc(Br)cc3)nc12)N1CCOCC1,2.9,-0.1,-4.4,37.8,·
COc1cc(SC)ccc1C(=O)N1CCN(S(=O)(=O)/C=C/c2ccccc2)CC1,·,·,-1.1,·,·
CCCCCOc1ccc(C2C(C(=O)c3ccc(C)o3)=C(O)C(=O)N2c2cc(C)on2)cc1 (centres undefined),-0.7,·,17.4,·,-1.7
COc1ccc(CN2CCN(CC(O)Cn3c4ccccc4c4ccccc43)CC2)cc1 (centres undefined),45.4,0.4,-4.3,98.8*,15.4
Cc1cccn2c(Nc3ccccc3)c(-c3ccccn3)nc12,4.7,-0.9,3.3,36.0,-0.4
Cn1nc([N+](=O)[O-])nc1Sc1ccc(Cl)cc1,68.6*,-0.2,0.3,36.2,11.6
O=C(CN1CCN(Cc2ccccc2)CC1)Nc1ccc(Cl)cn1,25.1,0.1,-0.9,53.4*,-1.2
NC(=O)C1CCN(C(=O)CC(c2ccccc2)c2ccccc2)CC1,-0.5,·,-0.1,·,-3.0
CCN(CC)CCOC(=O)c1c(C)oc2ccc(OC)cc12,-2.3,1.9,1.4,100.3*,·
CSc1ccccc1NC(=O)CN(Cc1ccccc1)S(C)(=O)=O,13.4,0.2,0.2,4.8,37.0
N#Cc1cnn(-c2cccc(Cl)c2)c1-n1cccc1,2.1,·,1.6,·,-4.1
COc1c(S(=O)(=O)NCCN2CCOCC2)ccc(Cl)c1Cl,6.8,0.0,-1.0,67.1*,-0.6
COc1cccc(/C=C/C(=O)c2ccc[nH]2)c1,-15.1,-0.1,0.5,100.2*,0.3
Cc1ccc(C2CC(=O)NC(SCc3ccccc3)=C2C#N)cc1 (centres undefined),9.7,0.1,-0.3,61.4*,-5.9
CCCCCCSc1ccc(-c2nc3ccc(C)cn3c2NCc2ccccc2)cc1OC,56.3*,·,3.4,·,·
CCNC(=S)NNC(=O)c1cc(-c2cccc(OC)c2)nc2ccccc12,6.7,-0.2,1.5,11.9,1.0
Cc1ccc(C2OCC(C)([N+](=O)[O-])CO2)cc1 (centres undefined),·,·,0.2,·,·
CCN1CCN(C(=S)c2ccc(SC)cc2)CC1,1.5,0.1,-0.4,91.2*,2.2
O=C(CSc1nc2cc(C(F)(F)F)ccc2n1Cc1ccccc1)NC1CCS(=O)(=O)C1 (centres undefined),17.7,-0.6,-1.2,96.8*,-4.5
CCSc1ncc(/C=N/Nc2ccccc2)n1C,39.6,3.0,-0.2,15.0,-15.7
N#CC1=C(N)C2=CCCC[C@H]2[C@H](c2cccc(F)c2)C1(C#N)C#N,-5.1,-0.4,1.7,80.5*,6.5
CC(=O)N/C(=C\c1ccccc1)C(=O)OCc1cccc(S(=O)(=O)N(C)C)c1,-9.0,·,0.2,·,-22.5
CCc1nn(CC(=O)N2CCN(c3ccc(OC)cc3)CC2)c(=O)c2cc3occc3n12,-6.8,·,-1.3,·,-14.4
Cc1cc[n+](C2=C([O-])c3ccccc3C(=O)/C2=N\S(=O)(=O)c2cccs2)cc1C,57.4*,2.2,-1.7,24.7,-14.0
CC(C)OC(=O)/C(=C\c1cccc2ccccc12)NC(=O)c1ccccc1,24.9,-0.3,2.8,91.0*,23.3
SMILES,T cruzi inh,Redox H2O2 prof,MPTP block,L major viab,Lipid droplet
CN(C)c1nc(-c2ccccc2)nc(-c2ccc(Cl)cc2)c1C#N,13.4,0.5,20.4,-0.9,11.1
CCOc1ccc(S(=O)(=O)N2CCN(Cc3ccc4c(c3)OCO4)CC2)cc1OCC,-2.4,·,3.7,·,4.3
COc1ccc(CC2(CO)CCN(CC3=CC[C@H]4C[C@@H]3C4(C)C)CC2)cc1,38.5,-0.3,1.0,82.5*,-55.0
O=C(N/N=C/c1c[nH]c2ccccc12)c1cccc(Cl)c1,-2.1,·,1.1,·,12.0
c1ccc(C[C@H]2CN=C(Nc3ccccc3)N2CCC2CCCC2)cc1,·,·,8.0,·,·
CC(=O)Nc1ccccc1N(CC(O)Cn1c2ccccc2c2ccccc21)S(=O)(=O)c1ccc(C)cc1 (centres undefined),36.2,-0.1,19.3,63.8*,-1.4
Cc1cc(C)nc(SCC(=O)N/N=C/c2cc(C)n(-c3ccccc3C)c2C)n1,5.0,-0.2,3.0,6.0,-13.8
O=C(/C=C/c1ccccc1)NC1CC2CCC1C2 (centres undefined),12.2,-0.4,-0.7,52.6*,1.8
CCOc1cc(Cl)c(S(=O)(=O)NCc2cccnc2)cc1Cl,-22.1,·,3.3,·,-12.3
O=C(NC1CCCC1)C(c1cccnc1)N(C(=O)c1csnn1)c1ccc(F)cc1 (centres undefined),11.2,·,1.7,·,-8.5
Nc1ncnc2c1ncn2[C@@H]1O[C@H](C(=O)NCC2CCN(Cc3ccccc3)CC2)[C@@H](O)[C@H]1O,·,·,-0.3,·,·
CCC(C)NS(=O)(=O)c1ccc(NC(=O)C(Sc2ccccc2)c2ccccc2)cc1 (centres undefined),57.5*,0.2,31.1,68.2*,28.1
Cc1noc(/C=C/N(C)C)c1S(=O)(=O)N1CCCC(C(=O)NCc2cccs2)C1 (centres undefined),15.2,-1.1,1.3,-6.6,·
Cc1ccc(-n2nc3c(=O)n(CCCC(=O)NCC(C)c4ccccc4)nc(C)c3c2C)cc1 (centres undefined),-18.6,·,-0.3,·,-0.8
Cc1ccc(/C=C/C(=O)c2ccc(C)cc2)cc1,-9.3,-0.6,0.2,0.8,-4.4
COc1ccc(/C=C/C(=O)NC(=S)Nc2ccccc2C(=O)NC2CCCCC2)cc1,6.5,-1.4,1.2,91.1*,·
O=C(Nc1ccc(NC(=O)c2cccs2)cc1Cl)c1ccco1,10.2,-0.9,-1.5,13.0,-10.3
COc1cccc2sc(=NC(=O)CS(=O)(=O)c3ccccc3)n(C)c12,·,·,-0.3,·,·
CCCCN(CC)Cc1ccc(CNC(=O)Nc2ccc(F)cc2)o1,0.9,0.2,-1.8,98.3*,-1.0
O=C(NCCc1c[nH]c2ccccc12)C(=O)NCC(c1ccco1)N1CCN(c2ccccc2)CC1 (centres undefined),4.2,0.4,-7.9,89.4*,1.3
COc1cccc(C(=O)N2CCC(N3CC(C)OC(C)C3)CC2)c1 (centres undefined),-15.3,0.0,2.1,73.5*,-10.2
O=C1c2ccccc2NC(c2ccc(-c3ccc(Br)cc3)o2)N1O (centres undefined),20.7,-4.1,1.1,98.9*,·
COc1cccc(N2CCN(C(=O)c3cc4c(=O)n(Cc5ccccc5)ccc4nc3C)CC2)c1,5.2,·,0.3,·,-27.0
COc1ccc(-n2nc(C(=O)NCC(=O)NCc3ccc(F)cc3)c3ccccc3c2=O)cc1,6.3,·,-2.6,·,6.2
CC(C(=O)NC1CCCc2ccccc21)N1CCN(c2ccc(F)cc2)CC1 (centres undefined),42.8,0.2,0.8,69.8*,4.5
Cc1ccc[n+](CC(=O)c2ccc(-c3ccccc3)cc2)c1,15.2,-0.4,-0.9,100.2*,-17.2
Cc1ccc([N+](=O)[O-])cc1-c1ccc(/C=N\n2nnnc2N)o1,-10.6,0.6,2.1,51.3*,6.2
CNC(=S)N(Cc1cccs1)Cc1cc2cc(OC)ccc2[nH]c1=O,15.5,0.2,0.4,1.2,-3.0
Cc1ccc(C(=O)N2CCC3(CC2)Oc2ccc(F)cc2C(=O)C32CC(c3cccnc3)=NO2)s1 (centres undefined),-9.4,·,-1.3,·,·
C/C(=N\NC(=S)Nc1cc(S(=O)(=O)N2CCOCC2)ccc1Cl)c1ccc(N2CCOCC2)cc1,43.5,·,1.9,·,-4.7
